According to ChEMBL document CHEMBL1122228, “1-(Aminomethyl)-6,7-dihydroxytetralin derivatives: synthesis and assessment of dopamine-like effects” (1983):
The source made the active and inactive calls. The rule behind the calls is not given here.

Legend:
Felis catus [1] = test: Inhibition of positive chronotropic response induced by stimulation of cardioaccelerator nerve of cat at 1 mg/kg (iv); Inactive; assay type: functional, organism-based; design: dose 1 mg/kg
How it was run: (§1)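 Cats of either sex, 4–6 kg, were anesthetized with intraperitoneal pentobarbital sodium (30 mg/kg) and pretreated with atropine sulfate (200 μg/kg) and hexamethonium bromide (10 mg/kg). They were intubated and ventilated, with the chest opened. Bipolar platinum electrodes were placed on the right postganglionic cardioaccelerator nerves, stimulated at 2 Hz for 30 s, 2-ms pulses, supramaximal 20–25 V. Heart rate was recorded. Compounds were given iv up to 1 mg/kg.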

Felis catus [2] = test: Active dose range of hypotensive effect in cat; range is 0.008-0.032 uM/kg.; assay type: functional
Felis catus [3] = test: Inhibition of positive chronotropic response induced by stimulation of cardioaccelerator nerve of cat at 1 mg/kg (iv); assay type: functional; how it was run: as §1
Felis catus [4] = test: Ability to lower arterial blood pressure in cat at 1.7 umol/kg; assay type: functional, Artery
How it was run: (§2)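 Cats of either sex, 4–6 kg, anesthetized with intraperitoneal pentobarbital sodium (30 mg/kg), intubated and ventilated by respirator. Arterial blood pressure and heart rate were monitored. Test doses ranged from 0.5 to 1.0 mg/kg.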

Felis catus [5] = test: Ability to lower arterial blood pressure in cat at 3.4 umol/kg; assay type: functional, Artery; how it was run: as §2

Compound	Activity (Felis catus [1])	further results
CC(C)NCC1CCCc2cc(O)c(O)cc21 (stereo unspecified)	inactive	–
CN1CCc2cccc3c2[C@H]1Cc1ccc(O)c(O)c1-3 [APOMORPHINE]	–	Dose range (Felis catus [2]): 0.032 µM/kg; ED50 (Felis catus [3]): 0.022 µmol/kg
CNCC1CCCc2cc(O)c(O)cc21 (stereo unspecified)	inactive	–
CCNCC1CCCc2cc(O)c(O)cc21 (stereo unspecified)	inactive	–
CCCNCC1CCCc2cc(O)c(O)cc21 (stereo unspecified)	inactive	–
CC(C)N(C)CC1CCCc2cc(O)c(O)cc21 (stereo unspecified)	inactive	–
Br.CN(C)CC1CCCc2cc(O)c(O)cc21 (stereo unspecified)	inactive	BP (Felis catus [4]): 31.5 mmHg; BP (Felis catus [5]): 34.5 mmHg
CCN(CC)CC1CCCc2cc(O)c(O)cc21 (stereo unspecified)	inactive	–
